Results: ChEMBL document CHEMBL4028913, “Discovery of Novel Potent VEGFR-2 Inhibitors Exerting Significant Antiproliferative Activity against Cancer Cell Lines” (J Med Chem, 2018)
The source made the active and inactive calls. The calls are words filed in the database; no cut-off is given here.

Tests used:
MDA-MB-435 [1] = test: Growth inhibition of human MDA-MB-435 cells at 10 uM after 72 hrs by CellTiter-Glo assay relative to control; format: functional; details: MDA-MB-435, 72 h, read-out: GI
Procedure, shortened: (§1)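 Cells in exponential phase seeded at 2000–4000 cells/well, then exposed 72 h at 37 °C, 5% CO2 with 0.1% final DMSO. Single-point screen at 10 μM final. […] Read-out was CellTiter-Glo luminescence.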

A-431 = test: Growth inhibition of human A431 cells at 10 uM after 72 hrs by CellTiter-Glo assay relative to control; format: functional; details: A-431, 72 h, read-out: GI
Procedure, shortened: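 A431 cells seeded at 2000–4000 cells/well and treated with 10 μM final compound, 0.1% DMSO, for 72 h at 37 °C, 5% CO2. Viability read by CellTiter-Glo. Inhibition ratio = 1 − Vsample/Vvehicle control; triplicate.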

HUVEC [2] = test: Growth inhibition of HUVEC at 10 uM after 72 hrs by CellTiter-Glo assay relative to control; format: functional; details: Homo sapiens, read-out: GI; procedure, shortened: as §1
HUVEC [3] = test: Growth inhibition of HUVEC after 72 hrs by CellTiter-Glo assay; format: functional, cell-based; details: Homo sapiens; procedure, shortened: as §1
MDA-MB-435 [4] = test: Growth inhibition of human MDA-MB-435 cells after 72 hrs by CellTiter-Glo assay; format: functional, cell-based; details: MDA-MB-435, 72 h; procedure, shortened: as §1
[5] = biological target: T1, Vascular endothelial growth factor receptor 2 (Homo sapiens, UniProt P35968); details: at 10 µM
T1 sequence (P35968 whole entry): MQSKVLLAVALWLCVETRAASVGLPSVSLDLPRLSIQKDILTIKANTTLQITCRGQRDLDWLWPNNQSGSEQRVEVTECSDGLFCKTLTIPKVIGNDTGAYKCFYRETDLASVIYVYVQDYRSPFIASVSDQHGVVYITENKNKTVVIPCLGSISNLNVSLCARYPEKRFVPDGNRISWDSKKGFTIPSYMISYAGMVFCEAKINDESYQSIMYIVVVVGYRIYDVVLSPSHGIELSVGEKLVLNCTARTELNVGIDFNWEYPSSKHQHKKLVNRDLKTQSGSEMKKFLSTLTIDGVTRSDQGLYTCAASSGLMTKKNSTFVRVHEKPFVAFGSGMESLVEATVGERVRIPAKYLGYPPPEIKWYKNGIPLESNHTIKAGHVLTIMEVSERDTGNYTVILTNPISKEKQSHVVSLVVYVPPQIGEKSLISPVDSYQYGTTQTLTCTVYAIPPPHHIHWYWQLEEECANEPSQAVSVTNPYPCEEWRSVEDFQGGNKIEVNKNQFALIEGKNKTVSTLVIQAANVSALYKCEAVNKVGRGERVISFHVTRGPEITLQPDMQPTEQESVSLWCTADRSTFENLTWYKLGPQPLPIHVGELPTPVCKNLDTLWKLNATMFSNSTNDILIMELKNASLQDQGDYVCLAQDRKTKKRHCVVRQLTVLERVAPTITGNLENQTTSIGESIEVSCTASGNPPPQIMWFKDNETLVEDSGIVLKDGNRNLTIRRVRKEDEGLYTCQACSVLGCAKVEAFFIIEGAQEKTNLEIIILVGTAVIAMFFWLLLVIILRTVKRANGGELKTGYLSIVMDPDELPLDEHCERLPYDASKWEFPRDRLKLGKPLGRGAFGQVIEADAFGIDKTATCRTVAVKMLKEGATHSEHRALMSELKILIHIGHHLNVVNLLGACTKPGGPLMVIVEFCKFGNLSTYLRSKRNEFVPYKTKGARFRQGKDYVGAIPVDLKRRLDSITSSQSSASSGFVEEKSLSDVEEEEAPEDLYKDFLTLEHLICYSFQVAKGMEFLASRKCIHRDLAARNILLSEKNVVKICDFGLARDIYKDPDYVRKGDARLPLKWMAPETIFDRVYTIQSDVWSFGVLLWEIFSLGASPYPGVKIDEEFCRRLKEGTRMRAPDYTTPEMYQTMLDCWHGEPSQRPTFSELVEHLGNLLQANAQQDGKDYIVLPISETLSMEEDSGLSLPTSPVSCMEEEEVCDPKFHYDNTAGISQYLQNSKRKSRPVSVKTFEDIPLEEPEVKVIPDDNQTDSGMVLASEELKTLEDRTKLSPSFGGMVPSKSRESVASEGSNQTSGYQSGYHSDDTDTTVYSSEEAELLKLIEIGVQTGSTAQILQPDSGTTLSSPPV

[6] = biological target: T1, Vascular endothelial growth factor receptor 2
[7] = biological target: STE20-like serine/threonine-protein kinase (Homo sapiens) (UniProt Q9H2G2); test: Inhibition of human SLK at 0.5 uM relative to control
[8] = biological target: Ephrin type-A receptor 8 (Homo sapiens) (UniProt P29322); test: Inhibition of human EPHA8 at 0.5 uM relative to control
Chain of Ephrin type-A receptor 8 (Homo sapiens) (P29322 whole entry): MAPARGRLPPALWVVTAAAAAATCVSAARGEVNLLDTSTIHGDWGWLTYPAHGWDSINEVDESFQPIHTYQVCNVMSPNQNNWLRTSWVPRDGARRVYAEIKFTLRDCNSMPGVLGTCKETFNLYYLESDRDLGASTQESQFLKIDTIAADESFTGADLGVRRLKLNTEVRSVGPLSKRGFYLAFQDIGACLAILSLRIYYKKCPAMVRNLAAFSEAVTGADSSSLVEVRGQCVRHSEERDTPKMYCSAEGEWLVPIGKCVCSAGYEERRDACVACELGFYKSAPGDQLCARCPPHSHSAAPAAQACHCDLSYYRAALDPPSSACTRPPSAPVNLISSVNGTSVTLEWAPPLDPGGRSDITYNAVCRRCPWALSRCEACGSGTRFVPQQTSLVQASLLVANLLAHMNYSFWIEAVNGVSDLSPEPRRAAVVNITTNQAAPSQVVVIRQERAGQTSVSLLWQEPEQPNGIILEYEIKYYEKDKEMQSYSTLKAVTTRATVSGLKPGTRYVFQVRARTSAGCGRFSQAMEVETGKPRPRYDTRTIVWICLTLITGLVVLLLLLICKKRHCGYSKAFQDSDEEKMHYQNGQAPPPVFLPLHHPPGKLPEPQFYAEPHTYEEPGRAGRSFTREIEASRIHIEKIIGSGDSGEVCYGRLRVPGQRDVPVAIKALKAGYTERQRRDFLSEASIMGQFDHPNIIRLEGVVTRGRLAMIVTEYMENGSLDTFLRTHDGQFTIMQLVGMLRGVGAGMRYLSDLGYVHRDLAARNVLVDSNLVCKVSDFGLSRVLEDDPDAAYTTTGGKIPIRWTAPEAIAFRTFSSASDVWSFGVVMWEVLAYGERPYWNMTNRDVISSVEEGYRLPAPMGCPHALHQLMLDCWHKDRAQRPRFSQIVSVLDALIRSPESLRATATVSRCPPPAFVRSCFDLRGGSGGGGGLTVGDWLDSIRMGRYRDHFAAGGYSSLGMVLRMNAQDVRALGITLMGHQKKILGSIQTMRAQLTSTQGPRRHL

[9] = biological target: Vascular endothelial growth factor receptor 1 (Homo sapiens) (UniProt P17948); test: Inhibition of human Flt1 at 0.5 uM relative to control
Homo sapiens [10] = species on record: Homo sapiens; test: Inhibition of human PDGFR at 0.5 uM relative to control
Homo sapiens [11] = species on record: Homo sapiens; test: Inhibition of human DDR at 0.5 uM relative to control
[12] = biological target: Ephrin type-A receptor 4 (Homo sapiens) (UniProt P54764); test: Inhibition of human EPHA4 at 0.5 uM relative to control
[13] = biological target: Vascular endothelial growth factor receptor 3 (Homo sapiens) (UniProt P35916); test: Inhibition of human Flt4 at 0.5 uM relative to control
[14] = biological target: Ephrin type-A receptor 3 (Homo sapiens) (UniProt P29320); test: Inhibition of human EPHA3 at 0.5 uM relative to control
[15] = biological target: Ephrin type-A receptor 7 (Homo sapiens) (UniProt Q15375); test: Inhibition of human EPHA7 at 0.5 uM relative to control
[16] = biological target: Ephrin type-A receptor 5 (Homo sapiens) (UniProt P54756); test: Inhibition of human EPHA5 at 0.5 uM relative to control
Chain of Ephrin type-A receptor 5 (Homo sapiens) (P54756 whole entry): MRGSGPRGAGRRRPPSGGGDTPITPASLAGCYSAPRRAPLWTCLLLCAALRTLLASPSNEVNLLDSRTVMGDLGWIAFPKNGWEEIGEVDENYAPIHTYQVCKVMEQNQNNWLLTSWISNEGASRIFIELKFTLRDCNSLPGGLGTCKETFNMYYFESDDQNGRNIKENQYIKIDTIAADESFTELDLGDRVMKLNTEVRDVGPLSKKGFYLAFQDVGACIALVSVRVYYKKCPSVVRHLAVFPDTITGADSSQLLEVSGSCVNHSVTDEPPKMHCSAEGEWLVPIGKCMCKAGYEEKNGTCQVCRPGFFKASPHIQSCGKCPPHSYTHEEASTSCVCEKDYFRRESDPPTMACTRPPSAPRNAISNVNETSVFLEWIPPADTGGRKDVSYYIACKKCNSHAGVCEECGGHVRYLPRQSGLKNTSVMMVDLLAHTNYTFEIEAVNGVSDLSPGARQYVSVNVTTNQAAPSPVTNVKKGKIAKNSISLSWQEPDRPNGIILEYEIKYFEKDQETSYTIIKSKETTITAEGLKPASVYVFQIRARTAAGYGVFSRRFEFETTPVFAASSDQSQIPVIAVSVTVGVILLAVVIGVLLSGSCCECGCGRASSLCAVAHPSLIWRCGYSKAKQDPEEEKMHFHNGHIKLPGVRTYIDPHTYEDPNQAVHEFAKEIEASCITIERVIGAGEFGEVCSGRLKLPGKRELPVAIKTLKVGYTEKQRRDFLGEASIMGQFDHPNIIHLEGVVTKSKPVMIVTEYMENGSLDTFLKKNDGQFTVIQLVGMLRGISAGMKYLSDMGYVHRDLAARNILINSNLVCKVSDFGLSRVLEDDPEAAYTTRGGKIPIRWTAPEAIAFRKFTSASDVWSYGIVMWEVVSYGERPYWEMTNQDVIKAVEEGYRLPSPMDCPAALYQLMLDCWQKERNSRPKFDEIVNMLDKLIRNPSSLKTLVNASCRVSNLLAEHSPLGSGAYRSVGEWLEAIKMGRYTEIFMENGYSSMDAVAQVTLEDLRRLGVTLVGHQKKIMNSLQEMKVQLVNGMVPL

[17] = biological target: Mitogen-activated protein kinase kinase kinase kinase 5 (Homo sapiens) (UniProt Q9Y4K4); test: Inhibition of human KHS at 0.5 uM relative to control
[18] = biological target: Receptor-type tyrosine-protein kinase FLT3 (Homo sapiens) (UniProt P36888); test: Inhibition of human Flt3 at 0.5 uM relative to control
[19] = biological target: Tyrosine-protein kinase HCK (Homo sapiens) (UniProt P08631); test: Inhibition of human HCK at 0.5 uM relative to control
[20] = biological target: Ephrin type-A receptor 2 (Homo sapiens) (UniProt P29317); test: Inhibition of human EPHA2 at 0.5 uM relative to control
[21] = biological target: TRAF2 and NCK-interacting protein kinase (Homo sapiens) (UniProt Q9UKE5); test: Inhibition of human TNIK at 0.5 uM relative to control
Chain of TRAF2 and NCK-interacting protein kinase (Homo sapiens) (Q9UKE5 whole entry, looked up): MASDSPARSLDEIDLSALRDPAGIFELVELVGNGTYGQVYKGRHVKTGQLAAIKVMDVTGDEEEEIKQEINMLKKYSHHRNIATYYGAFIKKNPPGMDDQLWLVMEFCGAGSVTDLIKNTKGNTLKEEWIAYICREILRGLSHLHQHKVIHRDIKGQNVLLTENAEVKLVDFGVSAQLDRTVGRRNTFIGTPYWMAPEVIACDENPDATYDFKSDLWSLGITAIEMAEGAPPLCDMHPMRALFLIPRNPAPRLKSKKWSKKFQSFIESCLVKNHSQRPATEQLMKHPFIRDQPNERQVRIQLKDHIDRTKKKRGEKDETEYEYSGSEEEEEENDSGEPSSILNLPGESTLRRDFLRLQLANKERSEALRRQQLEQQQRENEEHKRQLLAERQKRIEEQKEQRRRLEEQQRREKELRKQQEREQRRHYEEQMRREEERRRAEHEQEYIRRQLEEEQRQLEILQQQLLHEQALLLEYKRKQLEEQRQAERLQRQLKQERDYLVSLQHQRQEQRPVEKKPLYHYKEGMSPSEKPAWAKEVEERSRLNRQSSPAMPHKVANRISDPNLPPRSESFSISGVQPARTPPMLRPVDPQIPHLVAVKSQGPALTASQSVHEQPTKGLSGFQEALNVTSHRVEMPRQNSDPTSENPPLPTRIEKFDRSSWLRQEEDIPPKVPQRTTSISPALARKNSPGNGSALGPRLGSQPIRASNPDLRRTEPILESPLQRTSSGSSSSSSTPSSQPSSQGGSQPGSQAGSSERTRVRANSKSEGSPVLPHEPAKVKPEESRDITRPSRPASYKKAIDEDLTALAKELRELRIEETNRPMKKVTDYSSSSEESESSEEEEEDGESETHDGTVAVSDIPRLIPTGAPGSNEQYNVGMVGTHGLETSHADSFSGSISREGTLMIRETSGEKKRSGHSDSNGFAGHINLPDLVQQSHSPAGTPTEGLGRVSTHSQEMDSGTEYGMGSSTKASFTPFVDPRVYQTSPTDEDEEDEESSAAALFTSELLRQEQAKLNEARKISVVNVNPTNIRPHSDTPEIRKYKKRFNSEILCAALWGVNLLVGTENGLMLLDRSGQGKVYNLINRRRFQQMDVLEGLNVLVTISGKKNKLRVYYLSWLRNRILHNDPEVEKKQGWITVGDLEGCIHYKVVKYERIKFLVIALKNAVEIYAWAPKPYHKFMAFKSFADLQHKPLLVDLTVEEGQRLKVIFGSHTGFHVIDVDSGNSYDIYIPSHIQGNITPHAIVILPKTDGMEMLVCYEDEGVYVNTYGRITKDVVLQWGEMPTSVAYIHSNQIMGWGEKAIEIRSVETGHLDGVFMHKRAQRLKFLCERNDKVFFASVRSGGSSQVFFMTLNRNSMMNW

Structure (SMILES)	inhibition of growth at 10 µM (MDA-MB-435 [1]) [%]	inhibition of growth at 10 µM (A-431) [%]	inhibition of growth at 10 µM (HUVEC [2]) [%]	IC50 (HUVEC [3]) [µM]	other results
COc1cc2ncnc(Oc3ccc(NC(=O)Nc4ccc(Cl)c(C(F)(F)F)c4)c4cccnc34)c2cc1OC	44.3	21	51.5		
CNC(=O)c1cc(Oc2ccc(NC(=O)Nc3ccc(Cl)c(C(F)(F)F)c3)cc2)ccn1 [SORAFENIB]	91.9	68.9	84.7	1.49	IC50 (MDA-MB-435 [4]): 2.11 µM
COc1cc2ncnc(Oc3ccc(NS(=O)(=O)c4ccccc4)c4ccccc34)c2cc1OC					inhibition [5]: 44.3%; IC50 [6]: > 10 µM
CCN(CC)CCNC(=O)c1c(C)[nH]c(/C=C2\C(=O)Nc3ccc(F)cc32)c1C					inhibition [7]: Active; inhibition [8]: Active; inhibition [9]: Active; inhibition (Homo sapiens [10]): Active; inhibition (Homo sapiens [11]): Active; inhibition [12]: Active; inhibition [13]: Active; inhibition [14]: Active; inhibition [15]: Active; inhibition [16]: Active; inhibition [17]: Active; inhibition [18]: Active; inhibition [19]: Active; inhibition [20]: Active; inhibition [21]: Active
COc1cc2ncnc(Oc3ccc(NC(=O)Nc4cc(C)on4)c4ccccc34)c2cc1OC	0.23	-1.52	61.9		
COc1cc2ncnc(Oc3ccc(NC(=O)Nc4cccc(C(F)(F)F)c4)c4ccccc34)c2cc1OC	24.5	-4.51	66.8		inhibition [5]: 99%; IC50 [6]: 0.0288 µM
COc1cc2ncnc(Oc3ccc(NC(=O)Nc4ccc(Cl)c(C(F)(F)F)c4)c4ccccc34)c2cc1OC	95.1	14.9	82.9	2.97	IC50 (MDA-MB-435 [4]): 3.79 µM
COc1cc2ncnc(Oc3ccc(NC(=O)NC4CC4)c4ccccc34)c2cc1OC	1.48	15.1	63.9		
COc1cc2ncnc(Oc3ccc(NC(=O)Nc4cnn(C(C)C)c4)c4ccccc34)c2cc1OC	27.7	49.9	93.6	0.63	
